We go through eight compounds from article PMC11645202 (Bioorganic & medicinal chemistry, 2024).

Data set [1] deals with pancreatic cancer cells (MiaPaca-2). Description: Cytotoxicity in pancreatic cancer cells, Promega CellTiter assay kit. Format: cell-based.
The test system of data set [2] is tubulin. Put plainly: Inhibition of tubulin polymerization. The format is biochemical. Conditions: for IC50: read-out: Tubulin Assembly IC50, tubulin at 10 μM.
The subject of data set [3] is tubulin. To be noted: compound 5 μM, cited from earlier work.
Data set [4] deals with MCF-7 human breast carcinoma cells. Conditions: read-out: MCF-7 IC50; inhibition of growth; cited from earlier work.
In data set [5] the test system is colon cancer cell line HCT-16. Description: Cytotoxicity in colon cancer cells, Promega CellTiter assay kit. The format is cell-based.
Data set [6] concerns A-10 cells. Description: Cellular microtubule loss by indirect immunofluorescence. Format: cell-based. Conditions: 20 μM compound 8c; 15 μM compound 13; 2.5 μM compound 18 (Figure 5).
Data set [7] concerns MCF-7 human breast carcinoma cells. Description: MCF-7 cell proliferation assay. The format is cell-based. The method, boiled down: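 MCF-7 human breast carcinoma cells grown 24 h without drug, then 48 h with varying concentrations of test compound. Growth read as total cell protein by sulforhodamine B staining; IC50 taken as concentration inhibiting cell growth.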
Data set [8] has as its system A-10 cells. To be noted: read-out: A-10 EC50 (cellular microtubule loss); cited from earlier work.

Like-named read-outs stand apart in the source and are kept apart here. Marks after values point to notes of the source that are not given here.

The IC50 is the concentration needed to halve the response being measured. Consider `COc1cc(/C=C\c2ccccc2B(O)O)cc(OC)c1OC` [Compound 8a, {2-[(Z)-2-(3,4,5-trimethoxyphenyl)vinyl]phenyl}boronic acid], for which the “activity in MiaPaca-2 (in words)” value in data set [1] is “potency comparable to that of CA-4 and phenstatin”. Also, the IC50 with tubulin [2] is more than 40000 nM.

Regarding `COc1ccc(C(=O)c2cc(OC)c(OC)c(OC)c2)cc1O` [Phenstatin, reference compound], the “[3H]Colchicine Binding inhibition” value in the data set on tubulin [3] is on record as 86^f %. For the same compound, the IC50 in data set [4] was 440 ± 70 nM.

Regarding `COc1cc(/C=C\c2cnc(OC)c(B(O)O)c2)cc(OC)c1OC` [Compound 13, {2-Methoxy-5-[(Z)-2-(3,4,5-trimethoxyphenyl)vinyl]pyridin-3-yl}boronic acid], in data set [5] (HCT16, read-out: IC50 in HCT-16), the IC50 was less than 5000 nM. The “effects on interphase microtubules in A-10 cells” value (“effects” for short) with A-10 cells [6] is “disrupted microtubules and loss of the microtubule network”. The “cytotoxicity in MCF-7 cells (in words)” value in data set [7] is recorded as “mid-nanomolar cytotoxicity”. In data set [7] (relative to compound 1), the “lower activity compared to 1 in inhibition of MCF-7 cell proliferation” value stood at 23 fold. Further, the “lower potency compared to 1 in inhibiting tubulin polymerization” value with tubulin [2] (relative to compound 1) worked out at 20 fold.

With `COc1ccc(/C=C\c2cc(OC)c(OC)c(OC)c2)cc1B(O)O` [Compound 1], the “[3H]Colchicine Binding inhibition” value in the data set with tubulin [3] (tubulin 1 μM, [3H]colchicine 5 μM) is listed as 79 ± 2^e %. The IC50 in data set [4] was 17 ± 5 nM.

For `COc1cc(/C=C\c2ccc(B(O)O)cc2)cc(OC)c1OC` [Compound 8c, {4-[(Z)-2-(3,4,5-trimethoxyphenyl)vinyl]phenyl}boronic acid], the “effects” value in the data set with A-10 cells [6] is “disrupted microtubules and loss of the microtubule network”.

Usually EC50 stands for the concentration needed to bring the measured effect to its halfway point. With `COc1ccc(/C=C\c2cc(OC)c(OC)c(OC)c2)cc1O` [CA-4, Combretastatin A-4], the EC50 with A-10 cells [8] was less than 25 nM. Also, in data set [4], the IC50 is 32 ± 20 nM.

For `COc1ccc(C(=O)c2cc(OC)c(OC)c(OC)c2)cc1B(O)O` [Compound 18, [2-Methoxy-5-(3,4,5-trimethoxybenzoyl)phenyl]boronic acid], the “activity in MiaPaca-2 (in words)” value in data set [1] is “potency comparable to that of CA-4 and phenstatin”. In the data set on A-10 cells [6], the “effects” value was “disrupted microtubules and loss of the microtubule network”. In data set [7], the “cytotoxicity in MCF-7 cells (in words)” value is “mid-nanomolar cytotoxicity”.

As for `COc1cc(C(=O)c2cnc(OC)c(B(O)O)c2)cc(OC)c1OC` [Compound 22, [2-Methoxy-5-(3,4,5-trimethoxybenzoyl)pyridin-3-yl]boronic acid], in data set [1], the “activity in MiaPaca-2 (in words)” value was “dramatically reduced activity”. In data set [5], the “activity in HCT-16 (in words)” value was “dramatically reduced activity”. The IC50 in the data set on tubulin [2] is more than 40000 nM. Further, the “activity (in words)” value in the data set on tubulin [2] (tubulin-based assays) is reported as “no activity”.
